# Calls of active or inactive are those of the source. The calls are words filed in the database; no cut-off is given here.
# Experiments:
# [1] = Selectivity index, ratio of IC50 for cytotoxicity against human HCT-116 cells assessed as inhibition of cell growth to MIC for antimycobacterial activity against Mycobacterium tuberculosis H37Rv assessed as reduction in microbial growth; assay type: toxicity, cell-based
# Procedure, shortened: (§1)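 Selectivity index: IC50 on each human cell line (72 h SRB assay) divided by MIC against Mtb H37Rv (MTT microassay).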
# [2] = Selectivity index, ratio of IC50 for cytotoxicity against human HepG2 cells assessed as inhibition of cell growth to MIC for antimycobacterial activity against Mycobacterium tuberculosis H37Rv assessed as reduction in microbial growth; assay type: toxicity, cell-based; procedure, shortened: as §1
# [3] = biological target: T1, Enoyl-[acyl-carrier-protein] reductase [NADH] (Mycobacterium tuberculosis, UniProt P9WGR1); assay: Inhibition of his6-tagged Mycobacterium tuberculosis InhA using trans-2-dodecenoyl-coenzyme as substrate in presence of […]
# T1 sequence (P9WGR1 whole entry): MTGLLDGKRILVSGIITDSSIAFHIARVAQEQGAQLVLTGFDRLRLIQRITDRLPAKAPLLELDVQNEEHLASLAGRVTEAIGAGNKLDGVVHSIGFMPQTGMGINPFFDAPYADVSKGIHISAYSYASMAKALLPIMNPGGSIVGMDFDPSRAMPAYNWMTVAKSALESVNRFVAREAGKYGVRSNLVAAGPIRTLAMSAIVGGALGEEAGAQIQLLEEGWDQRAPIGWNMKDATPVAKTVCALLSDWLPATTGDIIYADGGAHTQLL
# [4] = test system: Mycobacterium tuberculosis; assay: Antimycobacterial activity against Mycobacterium tuberculosis H37Rv assessed as reduction in microbial growth incubated for 6 days by broth dilution method; assay type: functional; conditions: 144 h, time 6 day
# Procedure, shortened: (§2)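 Mtb H37Rv pellicle cells dispersed with glass beads in 7H9-0.2% glycerol, clumps removed by low-speed spin; twofold serial dilutions (DMSO stocks 1 or 10 mM) in 7H9, inoculum OD600 0.1; 6 days at 37 °C, then MTT added, 1 day more; SDS solubilisation, OD 570 nm; MIC = lowest concentration inhibiting growth, ≥3 independent experiments.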
# HCT-116 = assay: Cytotoxicity against human HCT-116 cells assessed as inhibition of cell growth incubated for 72 hrs by SRB assay; assay type: functional, cell-based; conditions: HCT-116, 72 h
# Procedure, shortened: (§3)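 Seeded 24 h before dosing (HCT116 1500, CACO2 2500, HepG2 9000, WI38hTERT 3500 cells/well); HCT116 in DMEM high-glucose, others in MEM, 10% FBS (20% for CACO2); serial 2-fold dilutions for 72 h at 37 °C, 5% CO2; SRB staining, OD 490 nm; background-subtracted, normalized to untreated; duplicate points, ≥3 independent experiments; IC50 by four-parameter logistic fit.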
# Caco-2 = assay: Cytotoxicity against human Caco-2 cells assessed as inhibition of cell growth incubated for 72 hrs by SRB assay; assay type: functional, cell-based; conditions: Caco-2, 72 h; procedure, shortened: as §3
# HepG2 = assay: Cytotoxicity against human HepG2 cells assessed as inhibition of cell growth incubated for 72 hrs by SRB assay; assay type: functional, cell-based; conditions: HepG2, 72 h; procedure, shortened: as §3
# WI-38 = assay: Cytotoxicity against human WI-38 cells assessed as inhibition of cell growth incubated for 72 hrs by SRB assay; assay type: functional, cell-based; conditions: WI-38, 72 h; procedure, shortened: as §3
# [5] = Selectivity index, ratio of IC50 for cytotoxicity against human Caco-2 cells assessed as inhibition of cell growth to MIC for antimycobacterial activity against Mycobacterium tuberculosis H37Rv assessed as reduction in microbial growth; assay type: toxicity, cell-based; procedure, shortened: as §1
# [6] = Selectivity index, ratio of IC50 for cytotoxicity against human WI-38 cells assessed as inhibition of cell growth to MIC for antimycobacterial activity against Mycobacterium tuberculosis H37Rv assessed as reduction in microbial growth; assay type: toxicity, cell-based; procedure, shortened: as §1
# [7] = biological target: T2, Enoyl-[acyl-carrier-protein] reductase [NADH] (Mycobacterium tuberculosis) (UniProt P9WGR1); assay: Inhibition of his6-tagged Mycobacterium tuberculosis InhA using trans-2-dodecenoyl-coenzyme as substrate at 200 uM in presence of […] relative to control
# T2 sequence (whole entry): T1 sequence (P9WGR1 whole entry)
# [8] = biological target: T2, Enoyl-[acyl-carrier-protein] reductase [NADH] (Mycobacterium tuberculosis); assay: Inhibition of his6-tagged Mycobacterium tuberculosis InhA using trans-2-dodecenoyl-coenzyme as substrate at 500 uM in presence of […] relative to control
# [9] = biological target: T2, Enoyl-[acyl-carrier-protein] reductase [NADH] (Mycobacterium tuberculosis); assay: Inhibition of his6-tagged Mycobacterium tuberculosis InhA using trans-2-dodecenoyl-coenzyme as substrate at 50 uM in presence of […] relative to control
# [10] = biological target: T2, Enoyl-[acyl-carrier-protein] reductase [NADH] (Mycobacterium tuberculosis); assay: Inhibition of his6-tagged Mycobacterium tuberculosis InhA using trans-2-dodecenoyl-coenzyme as substrate at 10 uM in presence of […] relative to control
# [11] = biological target: T1, Enoyl-[acyl-carrier-protein] reductase [NADH]; assay: Inhibition of Mycobacterium tuberculosis H37Rv InhA using trans-2-dodecenoyl-coenzyme A as substrate in presence of NADH
# [12] = test system: Mycobacterium tuberculosis; assay: Antimycobacterial activity against Mycobacterium tuberculosis H37Rv assessed as reduction in microbial growth; assay type: functional; procedure, shortened: as §2
# [13] = biological target: T2, Enoyl-[acyl-carrier-protein] reductase [NADH] (Mycobacterium tuberculosis); assay: Inhibition of his6-tagged Mycobacterium tuberculosis InhA using trans-2-dodecenoyl-coenzyme as substrate at 100 uM in presence of […] relative to control
smiles,measurement,setting,value
CCN(CC)c1ccc2c(OCc3cn(Cc4ccc(Oc5ccccc5)c(O)c4)nn3)cc(=O)oc2c1,selectivity ratio,[1],0.4
same,selectivity ratio,[2],1.3
same,IC50,[3]; read-out: IC50,54 nM
same,MIC,[4],0.7 µg/mL
same,IC50,HCT-116,530 nM
same,IC50,Caco-2,1100 nM
same,IC50,HepG2,1600 nM
same,IC50,WI-38,600 nM
same,selectivity ratio,[5],0.9
same,selectivity ratio,[6],0.5
O=[N+]([O-])c1ccc(NCc2cn(Cc3ccc(Oc4ccccc4)c(O)c3)nn2)c2nonc12,IC50,[3]; read-out: IC50,459 nM
same,MIC,[4],4.6 µg/mL
O=C(O)c1cn(C2CC2)c2cc(N3CCNCC3)c(F)cc2c1=O [CIPROFLOXACIN],IC50,[3],Not Active
same,MIC,[4],0.8 µg/mL
Cc1cc(=O)oc2cc(OCc3cnnn3Cc3ccc(Oc4ccccc4)c(O)c3)ccc12,IC50,[3]; read-out: IC50,510 nM
C#CCOc1ccc2c(C)cc(=O)oc2c1,inhibition,[7],37%
same,inhibition,[8],90%
O=c1ccc2ccc(OCc3cn(Cc4ccc(Oc5ccccc5O)cc4)nn3)cc2o1,inhibition,[9],10%
same,MIC,[4],2.2 µg/mL
C#CCNC(=O)c1cc2ccccc2oc1=O,inhibition,[7],inactive
CCCCCCc1ccc(Oc2ccc(Cn3cc(CNC(=O)c4cc5ccc(N(CC)CC)cc5oc4=O)nn3)cc2)c(O)c1,inhibition,[9],53.7%
same,inhibition,[10],31.5%
same,MIC,[4],> 60 µg/mL
COc1cccc2cc(C(=O)NCc3cn(Cc4ccc(Oc5ccccc5)c(O)c4)nn3)c(=O)oc12,IC50,[3]; read-out: IC50,740 nM
same,MIC,[4],5 µg/mL
CN(C)S(=O)(=O)c1ccc(NCc2cn(Cc3ccc(Oc4ccccc4)c(O)c3)nn2)c2nonc12,IC50,[3]; read-out: IC50,733 nM
same,MIC,[4],> 52 µg/mL
CCCCCCc1ccc(Oc2ccc(Cn3cc(CNc4ccc([N+](=O)[O-])c5nonc45)nn3)cc2)c(O)c1,selectivity ratio,[1],3.5
same,selectivity ratio,[2],10.8
same,inhibition,[9],32.3%
same,inhibition,[10],11.4%
same,MIC,[4],1.4 µg/mL
same,IC50,HCT-116,8700 nM
same,IC50,Caco-2,26100 nM
same,IC50,HepG2,26900 nM
same,IC50,WI-38,52900 nM
same,selectivity ratio,[5],10.5
same,selectivity ratio,[6],21.2
O=C(NCc1cn(Cc2ccc(Oc3ccccc3)c(O)c2)nn1)c1cc2cc(O)ccc2oc1=O,IC50,[3]; read-out: IC50,844 nM
same,MIC,[4],> 4.8 µg/mL
Oc1cc2ccc1Oc1ccc(cc1)CCc1ccc(c(O)c1)Oc1ccc(cc1)CC2,IC50,[11],4700 nM
[N-]=[N+]=NCc1ccc(Oc2ccccc2)c(O)c1,IC50,[3]; read-out: IC50,843 nM
C#CCOc1cc(=O)oc2ccccc12,inhibition,[8],inactive
O=c1cc(OCc2cn(Cc3ccc(Oc4ccccc4)c(O)c3)nn2)c2ccccc2o1,IC50,[3]; read-out: IC50,181 nM
same,MIC,[4],2.2 µg/mL
Cc1cc(=O)oc2cc(OCc3cn(Cc4ccc(Oc5ccccc5)c(O)c4)nn3)ccc12,selectivity ratio,[1],19.1
same,selectivity ratio,[2],24.8
same,IC50,[3]; read-out: IC50,205 nM
same,MIC,[4],0.6 µg/mL
same,IC50,HCT-116,23900 nM
same,IC50,Caco-2,25000 nM
same,IC50,HepG2,31000 nM
same,IC50,WI-38,> 100000 nM
same,selectivity ratio,[5],20
same,selectivity ratio,[6],> 80
CCCCCCCCc1ccc(Oc2ccccc2)c(O)c1,MIC,[12],6.4 µM
C#CCOc1ccc2ccc(=O)oc2c1,inhibition,[7],99%
same,inhibition,[13],30%
C#CCNC(=O)c1cc2ccc(N(CC)CC)cc2oc1=O,inhibition,[8],10%
O=c1ccc2ccc(OCc3cnnn3Cc3ccc(Oc4ccccc4)c(O)c3)cc2o1,IC50,[3]; read-out: IC50,630 nM
COc1ccc2cc(C(=O)NCc3cn(Cc4ccc(Oc5ccccc5)c(O)c4)nn3)c(=O)oc2c1,IC50,[3]; read-out: IC50,345 nM
same,MIC,[4],> 5 µg/mL
CCN(CC)c1ccc2cc(C(=O)NCc3cn(Cc4ccc(Oc5ccccc5)c(O)c4)nn3)c(=O)oc2c1,IC50,[3]; read-out: IC50,3550 nM
same,MIC,[4],> 54 µg/mL
O=c1ccc2ccc(OCc3cn(Cc4ccc(Oc5ccccc5)c(O)c4)nn3)cc2o1,IC50,[3]; read-out: IC50,163 nM
same,MIC,[4],2.2 µg/mL
O=C(NCc1cn(Cc2ccc(Oc3ccccc3)c(O)c2)nn1)c1cc2ccccc2oc1=O,IC50,[3]; read-out: IC50,598 nM
same,MIC,[4],4.7 µg/mL
